According to ChEMBL document CHEMBL2396655, “Design, synthesis, and biological evaluation of (E)-N-aryl-2-arylethenesulfonamide analogues as potent and orally bioavailable microtubule-targeted anticancer agents” (J Med Chem, 2013):
In brackets after ≈: the same amount, converted by molar mass. Activity calls are given as the source filed them. No cut-off for these calls is given here.

Legend:
Tubulin (Sus scrofa) [1] = molecular target: T1, Tubulin (Sus scrofa) (UniProt P02554+P02550); assay: Competitive binding affinity to pig brain tubulin paclitaxel binding site at 0.1 to 100 uM after 1 hr by mass spectrophotometric analysis in presence of paclitaxel and GTP
Procedure, shortened: (§1)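 Porcine brain tubulin (1.0 mg/mL) in PIPES 80 mM, MgCl₂ 2 mM, EGTA 0.5 mM, pH 6.9, at 37 °C. […] Competitor was 0.1–100 μM for 1 h. Unbound ligand in the 30 kDa ultrafiltrate was measured by MS. Runs were in triplicate; IC50 came from a Hill fit.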

DU-145 = assay: Cytotoxicity against human DU145 cells after 96 hrs by trypan blue exclusion assay; assay type: functional, cell-based; settings: for IC50: DU-145, 96 h
Procedure, shortened: (§2)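 Cells were grown in DMEM or RPMI with 10% FBS and plated at 2.5×10⁴ cells/well in 12-well dishes. Compounds were added 24 h later at various concentrations. After 96 h, viable cells were counted by trypan blue exclusion from duplicate wells. Results are the mean of two independent experiments.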

K562 = assay: Cytotoxicity against human K562 cells after 96 hrs by trypan blue exclusion assay; assay type: functional, cell-based; settings: for IC50: K562, 96 h; procedure, shortened: as §2
[2] = Solubility of the compound in water; assay type: physicochemical
Bos taurus = species: Bos taurus; assay: Inhibition of bovine brain tubulin assessed as destabilization of microtubule polymerization at 10 uM over 40 mins by spectrophotometric analysis
Procedure, shortened: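 Purified bovine brain tubulin was incubated at 37 °C with 10 μM compound, DMSO or reference agents. Polymerization was followed as rising absorbance at 340 nm over 40 min. Data are representative of three independent experiments.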

Tubulin (Sus scrofa) [3] = molecular target: T1, Tubulin (Sus scrofa); assay: Competitive binding affinity to pig brain tubulin vinblastine binding site at 0.1 to 100 uM after 1 hr by mass spectrophotometric analysis in presence of vinblastine; procedure, shortened: as §1
[4] = Cytotoxicity against human Caco2 cells after 1 hr by Alamar Blue assay; assay type: cell-based; settings: Caco-2 cells, read-out: LD50

Activity (Tubulin (Sus scrofa) [1])	solubility [2]	inhibition (Bos taurus)	Activity (Tubulin (Sus scrofa) [3])	SMILES	Activity (DU-145)	IC50 (DU-145)	Activity (K562)	IC50 (K562)	CC50 at 1 h [4]
Active	–	–	–	CC(=O)O[C@@]12CO[C@@H]1C[C@H](O)[C@@]1(C)C(=O)[C@H](O)C3=C(C)[C@@H](OC(=O)[C@H](O)[C@@H](NC(=O)OC(C)(C)C)c4ccccc4)C[C@@](O)([C@@H](OC(=O)c4ccccc4)[C@H]21)C3(C)C	–	–	–	–	–
–	10000 µg/mL (≈ 17.8 mM)	–	–	COc1cc(OC)c(/C=C/S(=O)(=O)Nc2ccc(OC)c(NC(C(=O)O)c3ccc(Cl)cc3)c2)c(OC)c1 (stereo not drawn)	Dose-dependent effect	0.075 µM	Dose-dependent effect	0.015 µM	–
–	10000 µg/mL (≈ 21.4 mM)	–	–	COc1cc(OC)c(/C=C/S(=O)(=O)Nc2ccc(OC)c(NC(C)C(=O)O)c2)c(OC)c1 (stereo not drawn)	Dose-dependent effect	0.04 µM	Dose-dependent effect	0.008 µM	–
–	–	Active	–	COC(=O)Nc1nc2cc(C(=O)c3cccs3)ccc2[nH]1	–	–	–	–	–
–	–	–	Active	CC[C@]1(O)C[C@H]2CN(CCc3c([nH]c4ccccc34)[C@@](C(=O)OC)(c3cc4c(cc3OC)N(C=O)[C@H]3[C@@](O)(C(=O)OC)[C@H](OC(C)=O)[C@]5(CC)C=CCN6CC[C@]43[C@@H]65)C2)C1	–	–	–	–	–
–	–	–	–	COc1cc(OC)c(/C=C/S(=O)(=O)Nc2ccc(F)c([N+](=O)[O-])c2)c(OC)c1	Dose-dependent effect	100 µM	Dose-dependent effect	75 µM	–
–	10000 µg/mL (≈ 18.3 mM)	–	–	COc1cc(OC)c(/C=C/S(=O)(=O)Nc2ccc(OC)c(NC(C(=O)O)c3ccc(F)cc3)c2)c(OC)c1 (stereo not drawn)	Dose-dependent effect	0.075 µM	Dose-dependent effect	0.02 µM	–
–	–	–	–	COc1ccc(NS(=O)(=O)/C=C/c2ccccc2OC)cc1	Dose-dependent effect	5 µM	Dose-dependent effect	5 µM	–
–	–	–	–	O=c1cc[nH]c(=S)[nH]1 [THIOURACIL]	–	–	–	–	> 1 mM
–	–	–	–	COc1ccc(/C=C/S(=O)(=O)Nc2ccc(F)cc2)cc1	Dose-dependent effect	10 µM	Dose-dependent effect	10 µM	–
–	–	–	–	COc1ccc(/C=C/S(=O)(=O)Nc2c(F)c(F)c(F)c(F)c2F)cc1N	Dose-dependent effect	35 µM	Dose-dependent effect	35 µM	–
–	–	–	–	COc1ccc(NS(=O)(=O)/C=C/c2c(OC)cc(OCCCC(=O)O)cc2OC)cc1N	Dose-dependent effect	10 µM	Dose-dependent effect	10 µM	–
–	–	–	–	COc1ccc(NS(=O)(=O)/C=C/c2ccc(OC)cc2OC)cc1	Dose-dependent effect	15 µM	Dose-dependent effect	15 µM	–
–	10000 µg/mL (≈ 22.1 mM)	Active	–	COc1cc(OC)c(/C=C/S(=O)(=O)Nc2ccc(OC)c(NCC(=O)O)c2)c(OC)c1	Dose-dependent effect	0.4 µM	Dose-dependent effect	0.02 µM	–
–	–	–	–	COc1ccc(NS(=O)(=O)/C=C/c2c(OC)cc(OCCCC(=O)O)cc2OC)cc1[N+](=O)[O-]	Dose-dependent effect	100 µM	Dose-dependent effect	100 µM	–
–	10000 µg/mL (≈ 18.9 mM)	–	–	COc1cc(OC)c(/C=C/S(=O)(=O)Nc2ccc(OC)c(NC(C(=O)O)c3ccccc3)c2)c(OC)c1 (stereo not drawn)	Dose-dependent effect	0.075 µM	Dose-dependent effect	0.3 µM	–

Activity (Tubulin (Sus scrofa) [1])	solubility [2]	inhibition (Bos taurus)	Activity (Tubulin (Sus scrofa) [3])	SMILES	Activity (DU-145)	IC50 (DU-145)	Activity (K562)	IC50 (K562)	CC50 at 1 h [4]
–	–	–	–	COc1ccc(/C=C/S(=O)(=O)Nc2c(OC)cc(OC)cc2OC)cc1	Dose-dependent effect	7.5 µM	Dose-dependent effect	2.5 µM	–
–	–	–	–	COc1ccc(/C=C/S(=O)(=O)Nc2ccc(OC)c(F)c2)cc1	Dose-dependent effect	5 µM	Dose-dependent effect	1 µM	–
–	–	–	–	COC(=O)CNc1cc(NS(=O)(=O)/C=C/c2c(OC)cc(OC)cc2OC)ccc1OC	Dose-dependent effect	0.35 µM	Dose-dependent effect	0.35 µM	–
–	–	–	–	COc1ccc(NS(=O)(=O)/C=C/c2c(F)c(F)c(F)c(F)c2F)cc1F	Dose-dependent effect	10 µM	Dose-dependent effect	10 µM	–
–	–	–	–	COC(=O)C(Nc1cc(NS(=O)(=O)/C=C/c2c(OC)cc(OC)cc2OC)ccc1OC)c1ccc(F)cc1 (stereo not drawn)	Dose-dependent effect	2.5 µM	Dose-dependent effect	2.5 µM	–
–	–	–	–	COC(=O)C(Nc1cc(NS(=O)(=O)/C=C/c2c(OC)cc(OC)cc2OC)ccc1OC)c1ccc(Cl)cc1 (stereo not drawn)	Dose-dependent effect	5 µM	Dose-dependent effect	2.5 µM	–
–	–	–	–	COc1ccc(NS(=O)(=O)/C=C/c2c(F)c(F)c(F)c(F)c2F)cc1	Dose-dependent effect	10 µM	Dose-dependent effect	5 µM	–
–	–	–	–	O=S(=O)(/C=C/c1ccccc1)Nc1ccc(Cl)cc1	Dose-dependent effect	20 µM	Dose-dependent effect	20 µM	–
–	–	–	–	COc1ccc(/C=C/S(=O)(=O)Nc2ccc(OC)cc2)cc1	Dose-dependent effect	5 µM	Dose-dependent effect	5 µM	–
–	–	–	–	COc1cc(OC)c(/C=C/S(=O)(=O)Nc2cc(N)c(OC)c(N)c2)c(OC)c1	Dose-dependent effect	2.5 µM	Dose-dependent effect	7.5 µM	–
–	–	–	–	COc1cc(OC)c(/C=C/S(=O)(=O)Nc2cc([N+](=O)[O-])c(OC)c([N+](=O)[O-])c2)c(OC)c1	Dose-dependent effect	10 µM	Dose-dependent effect	10 µM	–
–	10000 µg/mL (≈ 16.5 mM)	–	–	COc1cc(OC)c(/C=C/S(=O)(=O)Nc2ccc(OC)c(NC(C(=O)O)c3ccc(Br)cc3)c2)c(OC)c1 (stereo not drawn)	Dose-dependent effect	0.25 µM	Dose-dependent effect	0.075 µM	–
–	–	–	–	O=S(=O)(/C=C/c1ccc(Br)cc1)Nc1ccc(F)cc1	Dose-dependent effect	10 µM	Dose-dependent effect	10 µM	–
–	–	–	–	COc1ccc(NS(=O)(=O)/C=C/c2c(F)cc(F)cc2F)cc1	Dose-dependent effect	75 µM	Dose-dependent effect	15 µM	–
–	–	–	–	COc1ccc(NS(=O)(=O)/C=C/c2c(F)c(F)c(F)c(F)c2F)cc1[N+](=O)[O-]	Dose-dependent effect	100 µM	Dose-dependent effect	100 µM	–
–	–	–	–	O=S(=O)(/C=C/c1c(F)c(F)c(F)c(F)c1F)Nc1c(F)c(F)c(F)c(F)c1F	Dose-dependent effect	35 µM	Dose-dependent effect	35 µM	–
